Target: NS3 (Hepatitis C virus, UniProt A3EZJ3)
Experiment: Inhibition of HCV NS3 protease
Design: species or system Hepacivirus hominis
Conditions: not given
In short: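 IC50 taken after a 30 min preincubation of enzyme with inhibitor. Each value is the mean of 2 independent measurements, with standard deviations within 35% of the mean.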

NS3, sequence (A3EZJ3 whole entry): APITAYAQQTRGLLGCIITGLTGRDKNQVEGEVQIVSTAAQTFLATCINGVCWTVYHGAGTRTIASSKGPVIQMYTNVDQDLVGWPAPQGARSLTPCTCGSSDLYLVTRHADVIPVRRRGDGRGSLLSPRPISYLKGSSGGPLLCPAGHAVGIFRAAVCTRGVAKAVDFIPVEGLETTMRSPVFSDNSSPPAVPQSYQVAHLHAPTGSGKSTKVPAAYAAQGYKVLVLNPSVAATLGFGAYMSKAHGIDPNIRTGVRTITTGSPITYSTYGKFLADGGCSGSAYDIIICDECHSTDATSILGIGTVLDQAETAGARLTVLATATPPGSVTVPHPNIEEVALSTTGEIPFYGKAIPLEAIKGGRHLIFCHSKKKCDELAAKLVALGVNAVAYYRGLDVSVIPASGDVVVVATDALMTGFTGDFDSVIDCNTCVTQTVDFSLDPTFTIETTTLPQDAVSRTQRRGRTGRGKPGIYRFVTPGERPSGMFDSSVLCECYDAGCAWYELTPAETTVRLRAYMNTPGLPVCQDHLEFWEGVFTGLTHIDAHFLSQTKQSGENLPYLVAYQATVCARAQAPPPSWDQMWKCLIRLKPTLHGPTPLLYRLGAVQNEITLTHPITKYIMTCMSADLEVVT

Row | SMILES | IC50 [µM]
1 | CC(C)C[C@H](NC(=O)C1(Cc2ccc(Cl)s2)Cc2ccccc2N1)C(=O)NC(CC(F)F)C(=O)C(=O)O (stereo partly specified) | 3.7
2 | CC(C)C[C@H](NC(=O)C1(C2CCCCC2)Cc2ccccc2N1)C(=O)NC(CC(F)F)C(=O)C(=O)O (single isomer, unassigned; diastereomer 1) | 69
3 | CC(C)C[C@H](NC(=O)C1(CC2CCC2)Cc2ccccc2N1)C(=O)NC(CC(F)F)C(=O)C(=O)O (single isomer, unassigned; diastereomer 1) | 34
4 | CC(C)C[C@H](NC(=O)C1(Cc2ccsc2C(=O)O)Cc2ccccc2N1)C(=O)NC(CC(F)F)C(=O)C(=O)O (single isomer, unassigned; diastereomer 1) | 0.7
5 | CC(C)C[C@H](NC(=O)C1(Cc2ccsc2C(=O)O)Cc2ccccc2N1)C(=O)NC(CC(F)F)C(=O)C(=O)O (single isomer, unassigned; diastereomer 2) | 27
6 | CC(C)C[C@H](NC(=O)C1(Cc2ccsc2C(=O)O)Cc2ccccc2N1)C(=O)NC(CC(F)F)C(=O)C(=O)O (single isomer, unassigned; diastereomer 3) | 38
7 | CC(C)C[C@H](NC(=O)C1(Cc2ccsc2C(=O)O)Cc2ccccc2N1)C(=O)NC(CC(F)F)C(=O)C(=O)O (single isomer, unassigned; diastereomer 4) | 73

The next lines start with the values.

Row | IC50 [µM] | SMILES
8 | 50 | CC(C)C[C@H](NC(=O)C1Cc2ccccc2N1)C(=O)NC(CC(F)F)C(=O)C(=O)O (single isomer, unassigned; diastereomer 2)
9 | 27 | CC(C)C[C@H](NC(=O)C1Cc2ccc(OCC(=O)O)cc2N1)C(=O)NC(CC(F)F)C(=O)C(=O)O (single isomer, unassigned; diastereomer 2)
10 | 10 | CC(C)C[C@H](NC(=O)C1Cc2ccc(OCC(=O)O)cc2N1)C(=O)NC(CC(F)F)C(=O)C(=O)O (stereo in doubt; 7m)

Target: NS3 (Hepatitis C virus) (UniProt A3EZJ3)
Experiment: Inhibition of HCV NS3 protease at 100 uM
Conditions: Hepacivirus hominis

NS3 (Hepatitis C virus), sequence (A3EZJ3 as listed by the source): as the sequence (A3EZJ3 whole entry) above

Row | SMILES | inhibition [%]
11 | CC(C)C[C@H](NC(=O)C1(C2CCCCC2)Cc2ccccc2N1)C(=O)NC(CC(F)F)C(=O)C(=O)O (single isomer, unassigned; diastereomer 2) | < 50
12 | CC(C)C[C@H](NC(=O)C1(CC2CCC2)Cc2ccccc2N1)C(=O)NC(CC(F)F)C(=O)C(=O)O (single isomer, unassigned; diastereomer 2) | < 50

Second part, the molecule after the results:

Row | inhibition [%] | SMILES
13 | < 50 | CC(C)C[C@H](NC(=O)C1Cc2ccccc2N1)C(=O)NC(CC(F)F)C(=O)C(=O)O (single isomer, unassigned; diastereomer 1)
14 | < 50 | CC(C)C[C@H](NC(=O)C1Cc2ccc(OCC(=O)O)cc2N1)C(=O)NC(CC(F)F)C(=O)C(=O)O (single isomer, unassigned; diastereomer 3)
15 | < 50 | CC(C)C[C@H](NC(=O)C1Cc2ccccc2N1)C(=O)NC(CC(F)F)C(=O)C(=O)O (single isomer, unassigned; diastereomer 3)
16 | < 50 | CC(C)C[C@H](NC(=O)C1Cc2ccc(OCC(=O)O)cc2N1)C(=O)NC(CC(F)F)C(=O)C(=O)O (single isomer, unassigned; diastereomer 4)

Reference: ChEMBL document CHEMBL1149267, “The design and enzyme-bound crystal structure of indoline based peptidomimetic inhibitors of hepatitis C virus NS3 protease” (J Med Chem, 2004)
